# Values joined by “and” are separate entries in the source; they are usually repeats but may differ in a detail not shown here. Equal values may be shown once.
# Test system: U2OS
# Assay: Multiplex assay against U2OS
# Assay type: toxicity, cell-based
# Conditions: human, number of replicates 2
# Procedure, shortened: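 On a CQ1 microscope at 37°C and 5% CO2, live cells were imaged after compound addition. They had been stained at seeding with Hoechst33342, BioTracker Green Microtubule Cytoskeleton Dye, MitoTracker Red and Annexin V Alexa Fluor 680. CellPathfinder machine-learning gating assigned cells to Hoechst high-intensity objects or normal cells, normal cells to healthy, pyknosed or fragmented nuclei, and pyknosed cells to mitotic or apoptotic. Tubulin, mitochondrial-mass and membrane-permeability phenotypes are per cents of healthy-nucleus cells.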
# [1] = 12 h, 1 µM, compound concentration 1 uM
# [2] = 12 h, 10 µM, compound concentration 10 uM
# [3] = 24 h, 1 µM, compound concentration 1 uM
# [4] = 24 h, 10 µM, compound concentration 10 uM
# [5] = 48 h, 1 µM, compound concentration 1 uM
# [6] = 48 h, 10 µM, compound concentration 10 uM
smiles,measurement,setting,value
N=C(N)NCCC[C@H](NC(=O)COCC(c1ccccc1)c1ccccc1)C(=O)O.O=C(O)C(F)(F)F,Population Apoptotic (%),[1],100% and 45%
same,Population Healthy Nuclei (%),[1],40% and 87%
same,Population Hoechst High Intensity Objects (%),[1],0%
same,Population Membrane Permeable-Phenotype (%),[1],0% and 1%
same,Population Mitochondria Different-Phenotype (%),[1],0%
same,Population Normal (%),[1],100% and 99%
same,Population Pyknosed Nuclei (%),[1],13% and 9%
same,Population Tubulin-Different-Phenotype (%),[1],41% and 86%
same,Population Apoptotic (%),[2],50% and 58%
same,Population Fragmented Nuclei (%),[2],3%
same,Population Healthy Nuclei (%),[2],70% and 88%
same,Population Hoechst High Intensity Objects (%),[2],0%
same,Population Membrane Permeable-Phenotype (%),[2],4% and 1%
same,Population Mitochondria Different-Phenotype (%),[2],4% and 0%
same,Population Mitotic Cells (%),[2],50% and 41%
same,Population Normal (%),[2],100%
same,Population Tubulin-Different-Phenotype (%),[2],71% and 83%
same,Population Apoptotic (%),[3],40% and 51%
same,Population Healthy Nuclei (%),[3],55% and 88%
same,Population Hoechst High Intensity Objects (%),[3],0%
same,Population Membrane Permeable-Phenotype (%),[3],13% and 0%
same,Population Mitochondria Different-Phenotype (%),[3],0%
same,Population Mitotic Cells (%),[3],60% and 48%
same,Population Normal (%),[3],100%
same,Population Pyknosed Nuclei (%),[3],18% and 9%
same,Population Tubulin-Different-Phenotype (%),[3],73% and 87%
same,Population Apoptotic (%),[4],71% and 50%
same,Population Fragmented Nuclei (%),[4],7% and 2%
same,Population Healthy Nuclei (%),[4],73% and 88%
same,Population Hoechst High Intensity Objects (%),[4],0%
same,Population Membrane Permeable-Phenotype (%),[4],3% and 0%
same,Population Mitochondria Different-Phenotype (%),[4],3% and 0%
same,Population Mitotic Cells (%),[4],28% and 50%
same,Population Normal (%),[4],100%
same,Population Pyknosed Nuclei (%),[4],18% and 8%
same,Population Tubulin-Different-Phenotype (%),[4],67% and 85%
same,Population Apoptotic (%),[5],50% and 43%
same,Population Healthy Nuclei (%),[5],63% and 89%
same,Population Hoechst High Intensity Objects (%),[5],0%
same,Population Membrane Permeable-Phenotype (%),[5],11% and 0%
same,Population Mitochondria Different-Phenotype (%),[5],7% and 0%
same,Population Mitotic Cells (%),[5],50% and 56%
same,Population Normal (%),[5],100%
same,Population Pyknosed Nuclei (%),[5],14% and 6%
same,Population Tubulin-Different-Phenotype (%),[5],73% and 85%
same,Population Apoptotic (%),[6],35% and 55%
same,Population Fragmented Nuclei (%),[6],7% and 2%
same,Population Healthy Nuclei (%),[6],70% and 93%
same,Population Hoechst High Intensity Objects (%),[6],0%
same,Population Membrane Permeable-Phenotype (%),[6],2% and 1%
same,Population Mitochondria Different-Phenotype (%),[6],2% and 0%
same,Population Mitotic Cells (%),[6],64% and 44%
same,Population Normal (%),[6],100% and 99%
same,Population Tubulin-Different-Phenotype (%),[6],63% and 95%
Cn1cc(-n2cnc3c(NCc4nc5cc(Cl)c(Cl)cc5[nH]4)nc(N4CCOCC4)nc32)cn1,Population Apoptotic (%),[1],41% and 88%
same,Population Healthy Nuclei (%),[1],36% and 71%
same,Population Hoechst High Intensity Objects (%),[1],0%
same,Population Membrane Permeable-Phenotype (%),[1],5% and 7%
same,Population Mitochondria Different-Phenotype (%),[1],0% and 8%
same,Population Normal (%),[1],100%
same,Population Pyknosed Nuclei (%),[1],36% and 24%
same,Population Tubulin-Different-Phenotype (%),[1],58% and 50%
same,Population Apoptotic (%),[2],62% and 75%
same,Population Hoechst High Intensity Objects (%),[2],0%
same,Population Membrane Permeable-Phenotype (%),[2],33% and 23%
same,Population Mitochondria Different-Phenotype (%),[2],16% and 37%
same,Population Mitotic Cells (%),[2],37% and 24%
same,Population Normal (%),[2],100%
same,Population Pyknosed Nuclei (%),[2],39% and 28%
same,Population Tubulin-Different-Phenotype (%),[2],66% and 73%
same,Population Apoptotic (%),[3],96% and 80%
same,Population Fragmented Nuclei (%),[3],9% and 21%
same,Population Healthy Nuclei (%),[3],11% and 13%
same,Population Hoechst High Intensity Objects (%),[3],1% and 7%
same,Population Membrane Permeable-Phenotype (%),[3],18% and 0%
same,Population Normal (%),[3],98% and 92%
same,Population Pyknosed Nuclei (%),[3],79% and 65%
same,Population Tubulin-Different-Phenotype (%),[3],50% and 80%
same,Population Apoptotic (%),[4],94% and 95%
same,Population Hoechst High Intensity Objects (%),[4],1% and 0%
same,Population Mitotic Cells (%),[4],5% and 4%
same,Population Normal (%),[4],98% and 100%
same,Population Pyknosed Nuclei (%),[4],64% and 61%
same,Population Tubulin-Different-Phenotype (%),[4],89% and 33%
same,Population Apoptotic (%),[5],100% and 86%
same,Population Fragmented Nuclei (%),[5],10% and 16%
same,Population Healthy Nuclei (%),[5],4% and 0%
same,Population Hoechst High Intensity Objects (%),[5],2% and 7%
same,Population Mitotic Cells (%),[5],0% and 13%
same,Population Normal (%),[5],97% and 92%
same,Population Pyknosed Nuclei (%),[5],85% and 83%
same,Population Apoptotic (%),[6],94% and 92%
same,Population Healthy Nuclei (%),[6],10% and 5%
same,Population Hoechst High Intensity Objects (%),[6],0% and 1%
same,Population Membrane Permeable-Phenotype (%),[6],100% and 57%
same,Population Mitochondria Different-Phenotype (%),[6],100% and 57%
same,Population Mitotic Cells (%),[6],5% and 7%
same,Population Normal (%),[6],100% and 98%
same,Population Pyknosed Nuclei (%),[6],44% and 85%
same,Population Tubulin-Different-Phenotype (%),[6],100% and 85%

# From ChEMBL document CHEMBL5303300, “EUbOPEN Chemogenomics Library - Multiplex” (2023)
